Reference: ChEMBL document CHEMBL1156597, “Structure-activity relationship of kahalalide F synthetic analogues” (J Med Chem, 2008)

Columns and labels:
DU-145 = experiment: Cytotoxicity against human DU145 cells after 48 hrs by SRB assay; type: functional, cell-based; settings: Homo sapiens, DU-145, 48 h; read-out: LC50 (the source's name)
Outline: (§1)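 Cells grown in RPMI 1640 with 10% FBS and penicillin/streptomycin at 37 °C and 5% CO₂, trypsinized, then seeded at 5 × 10³/well. After 18 h drug-free attachment, samples in DMSO/EtOH/PBS (0.5:0.5:99) were added for 48 h continuous exposure. Cells were fixed with cold TCA (1 h, 4 °C) and stained with SRB (10 min). Tris-solubilized stain read at 490 nm. Triplicate wells, mean ± SD; GI₅₀ derived.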

LNCaP = experiment: Cytotoxicity against human LNcaP cells after 48 hrs by SRB assay; type: functional; settings: for CC50: read-out: LC50 (the source's name); outline: as §1
[1] = Cytotoxicity against human IGROV cells after 48 hrs by SRB assay; type: functional; settings: for CC50: read-out: LC50 (the source's name); outline: as §1
[2] = Cytotoxicity against human IGROV-ET cells after 48 hrs by SRB assay; type: functional; settings: for CC50: read-out: LC50 (the source's name); for GI50: read-out: GI50; outline: as §1
SK-BR-3 = experiment: Cytotoxicity against human SKBR3 cells after 48 hrs by SRB assay; type: functional; settings: SK-BR-3, 48 h; for CC50: read-out: LC50 (the source's name); for GI50: read-out: GI50; outline: as §1
SK-MEL-28 = experiment: Cytotoxicity against human SK-MEL-28 cells after 48 hrs by SRB assay; type: functional, cell-based; settings: Homo sapiens, SK-MEL-28, 48 h; for CC50: read-out: LC50 (the source's name); outline: as §1
A549 = experiment: Cytotoxicity against human A549 cells after 48 hrs by SRB assay; type: functional, cell-based; settings: Homo sapiens, A549, 48 h; outline: as §1
K562 = experiment: Cytotoxicity against human K562 cells after 48 hrs by SRB assay; type: functional; settings: K562, 48 h; for CC50: read-out: LC50 (the source's name); outline: as §1
PANC-1 = experiment: Cytotoxicity against human PANC1 cells after 48 hrs by SRB assay; type: functional; settings: PANC-1, 48 h; for CC50: read-out: LC50 (the source's name); outline: as §1
HT-29 = experiment: Cytotoxicity against human HT29 cells after 48 hrs by SRB assay; type: functional, cell-based; settings: Homo sapiens, HT-29, 48 h; for CC50: read-out: LC50 (the source's name); outline: as §1
LoVo [3] = experiment: Cytotoxicity against human LoVo cells after 48 hrs by SRB assay; type: functional; settings: for CC50: read-out: LC50 (the source's name)
LoVo [4] = experiment: Cytotoxicity against human doxorubicin resistant LoVo cells after 48 hrs by SRB assay; type: functional; settings: for CC50: read-out: LC50 (the source's name); outline: as §1
HeLa = experiment: Cytotoxicity against human HeLa cells after 48 hrs by SRB assay; type: functional; settings: read-out: LC50 (the source's name); outline: as §1
[5] = Cytotoxicity against human HeLa-APL cells after 48 hrs by SRB assay; type: functional; outline: as §1

Row | SMILES | CC50 (DU-145) | CC50 (LNCaP) | GI50 ([1]; read-out: GI50) | CC50 [1] | CC50 [2] | CC50 (SK-BR-3) | CC50 (SK-MEL-28) | LC50 (A549) | GI50 (K562) | TGI (K562) | CC50 (K562) | CC50 (PANC-1) | CC50 (HT-29) | TGI (LoVo [3]) | CC50 (LoVo [3]) | GI50 (LoVo [4]) | TGI (LoVo [4]) | CC50 (LoVo [4]) | CC50 (HeLa) | LC50 (concentration giving 50% net cell kill) [5] | also measured
1 | C/C=C1\NC(=O)[C@H](Cc2ccccc2)NC(=O)[C@@H](C(C)C)NC(=O)[C@@H]([C@H](C)CC)NC(=O)[C@H](NC(=O)[C@H](NC(=O)[C@H](CCCN)NC(=O)[C@H]2CCCN2C(=O)[C@H](NC(=O)[C@@H](NC(=O)[C@@H]2CCCN2C(=O)[C@H](NC(=O)CCCC(C)C)C(C)C)C(C)C)C(C)C)[C@H](C)CC)[C@H](C)OC(=O)[C@H](C(C)C)NC1=O | 1430 nM | 982 nM | 4520 nM | 585 nM | 920 nM | 302 nM | 1670 nM | 4690 nM | 1480 nM | 1690 nM | 1920 nM | 2280 nM | 4310 nM | 4050 nM | 3380 nM | 2860 nM | 2330 nM | 396 nM | 967 nM | 934 nM | GI50 [1]: 280 nM; TGI (SK-MEL-28): 2330 nM; GI50 (SK-MEL-28; read-out: GI50): 2440 nM; TGI (A549): 1530 nM; GI50 (A549; read-out: GI50): 1610 nM; GI50 (PANC-1): 5140 nM; TGI (PANC-1): 4520 nM; GI50 (HT-29): 4630 nM; TGI (HT-29): 4480 nM; GI50 (LoVo [3]): 4660 nM
2 | C/C=C1\NC(=O)[C@@H](Cc2ccccc2)NC(=O)[C@H](C(C)C)NC(=O)[C@H]([C@H](C)CC)NC(=O)[C@@H](NC(=O)[C@@H](NC(=O)[C@@H](CCCN)NC(=O)[C@@H]2CCCN2C(=O)[C@@H](NC(=O)[C@H](NC(=O)[C@H](NC(=O)[C@@H](NC(=O)CCCC(C)C)C(C)C)[C@@H](C)O)C(C)C)C(C)C)[C@H](C)CC)[C@H](C)OC(=O)[C@H](C(C)C)NC1=O | 10600 nM | 4920 nM | 161000 nM | 72000 nM | 2130 nM | 1690 nM | 1770 nM | 1920 nM | 2530 nM | 10500 nM | 25300 nM | 8900 nM | 3790 nM |  | 5540 nM |  |  | 4080 nM | 1910 nM | 2360 nM | TGI [1]: 134000 nM
3 | C/C=C1\NC(=O)[C@H](Cc2ccccc2)NC(=O)[C@@H](C(C)C)NC(=O)[C@@H]([C@H](C)CC)NC(=O)[C@H](NC(=O)[C@H](NC(=O)[C@H](CCCN)NC(=O)[C@H]2CCCN2C(=O)[C@H](NC(=O)[C@@H](NC(=O)[C@H](NC(=O)[C@H](NC(=O)CCCC(C)C)C(C)C)[C@@H](C)O)C(C)C)C(C)C)[C@H](C)CC)[C@H](C)OC(=O)[C@H](C(C)C)NC1=O | 1460 nM | 1490 nM |  | 791 nM | 1050 nM | 1140 nM | 1620 nM | 1810 nM | 1930 nM | 1930 nM | 1930 nM | 1770 nM | 4710 nM | 8960 nM | 4750 nM |  |  | 22300 nM | 1920 nM | 1800 nM | 
4 | C/C=C1\NC(=O)[C@H](Cc2ccccc2)NC(=O)[C@@H](C(C)C)NC(=O)[C@@H]([C@H](C)CC)NC(=O)[C@H](NC(=O)[C@H](NC(=O)[C@H](CCCN)NC(=O)[C@H]2CCCN2C(=O)[C@H](NC(=O)[C@H](CCC(=O)O)NC(=O)[C@@H](NC(=O)[C@H](NC(=O)CCCC(C)C)C(C)C)[C@@H](C)O)C(C)C)[C@H](C)CC)[C@H](C)OC(=O)[C@H](C(C)C)NC1=O | 1660 nM | 1370 nM |  | 842 nM | 632 nM | 1040 nM | 1820 nM | 1790 nM |  |  | 1890 nM | 2270 nM | 2330 nM |  | 3860 nM |  |  | 3670 nM | 1350 nM | 1420 nM | 
5 | C/C=C1\NC(=O)[C@H](Cc2ccccc2)NC(=O)[C@@H](C(C)C)NC(=O)[C@@H]([C@H](C)CC)NC(=O)[C@H](NC(=O)[C@H](NC(=O)[C@H](CCCN)NC(=O)[C@H]2CCCN2C(=O)[C@H](NC(=O)[C@@H](NC(=O)[C@H](CCCN)NC(=O)[C@H](NC(=O)CCCC(C)C)C(C)C)C(C)C)C(C)C)[C@H](C)CC)[C@H](C)OC(=O)[C@H](C(C)C)NC1=O | 1400 nM | 1120 nM | 4700 nM | 576 nM | 957 nM | 296 nM | 1640 nM | 4620 nM | 1620 nM | 1890 nM | 2180 nM | 2240 nM | 446 nM | 4180 nM | 3330 nM | 2880 nM | 2700 nM | 484 nM | 951 nM | 9600 nM | GI50 (LNCaP): 675 nM; TGI (LNCaP): 2240 nM; GI50 [1]: 292 nM; GI50 (HT-29): 5900 nM; TGI (HT-29): 5140 nM; GI50 (LoVo [3]): 4940 nM
6 | C/C=C1\NC(=O)[C@H](Cc2ccccc2)NC(=O)[C@@H](C(C)C)NC(=O)[C@@H]([C@H](C)CC)NC(=O)[C@H](NC(=O)[C@H](NC(=O)[C@H](CCCN)NC(=O)[C@H]2CCCN2C(=O)[C@H](NC(=O)[C@@H](NC(=O)[C@@H](NC(=O)[C@H](NC(=O)CCCC(C)C)C(C)C)[C@@H](C)O)[C@@H](C)O)C(C)C)[C@H](C)CC)[C@H](C)OC(=O)[C@H](C(C)C)NC1=O | 1690 nM | 1400 nM |  | 859 nM | 644 nM | 1060 nM | 1860 nM | 1820 nM |  |  | 1930 nM | 2320 nM | 2370 nM | 3350 nM | 3770 nM | 2990 nM | 2900 nM | 2820 nM | 1380 nM | 1450 nM | TGI [2]: 1750 nM; GI50 [2]: 1910 nM; TGI (SK-BR-3): 2430 nM; GI50 (SK-BR-3): 2070 nM; GI50 (PANC-1): 5510 nM; TGI (PANC-1): 4560 nM; GI50 (HT-29): 11000 nM; TGI (HT-29): 8870 nM; GI50 (LoVo [3]): 2970 nM
7 | C/C=C1\NC(=O)[C@H](Cc2ccccc2)NC(=O)[C@@H](C(C)C)NC(=O)[C@@H]([C@H](C)CC)NC(=O)[C@H](NC(=O)[C@H](NC(=O)[C@H](CCCN)NC(=O)[C@H]2CCCN2C(=O)[C@H](NC(=O)[C@@H](NC(=O)[C@@H](NC(=O)[C@H](NC(=O)CCCCC(C)=O)C(C)C)[C@@H](C)O)C(C)C)C(C)C)[C@H](C)CC)[C@H](C)OC(=O)[C@H](C(C)C)NC1=O | 1670 nM | 1390 nM |  | 851 nM | 638 nM | 1050 nM | 1840 nM | 1810 nM |  |  | 1910 nM | 2290 nM | 2350 nM | 8100 nM | 3900 nM | 5050 nM | 7660 nM | 3710 nM | 1370 nM | 1440 nM | TGI (SK-BR-3): 6310 nM; GI50 (SK-BR-3): 7270 nM; GI50 (LoVo [3]): 8590 nM
8 | C/C=C1\NC(=O)[C@H](Cc2ccccc2)NC(=O)[C@@H](C(C)C)NC(=O)[C@@H]([C@H](C)CC)NC(=O)[C@H](NC(=O)[C@H](NC(=O)[C@H](CCCN)NC(=O)[C@H]2CCCN2C(=O)[C@H](NC(=O)[C@@H](NC(=O)[C@@H](NC(=O)[C@@H](C(C)C)N(CCCCCC)CCCCCC)[C@@H](C)O)C(C)C)C(C)C)[C@H](C)CC)[C@H](C)OC(=O)[C@H](C(C)C)NC1=O | 2280 nM | 1480 nM |  | 1210 nM | 4230 nM | 3530 nM | 1660 nM | 1160 nM |  |  | 1900 nM | 2270 nM | 2030 nM |  | 4060 nM |  |  | 3780 nM | 1050 nM | 1220 nM | GI50 (LNCaP): 3720 nM; TGI (LNCaP): 3300 nM; GI50 [5]: 1810 nM; TGI [5]: 1580 nM
9 | C/C=C1\NC(=O)[C@H](Cc2ccccc2)NC(=O)[C@@H](C(C)C)NC(=O)[C@@H]([C@H](C)CC)NC(=O)[C@H](NC(=O)[C@H](NC(=O)[C@H](CCCN)NC(=O)[C@H]2CCCN2C(=O)[C@H](NC(=O)[C@@H](NC(=O)[C@@H](NC(=O)[C@H](NC(=O)CCCC(C)C)C(C)C)[C@@H](C)O)C(C)C)C(C)C)[C@H](C)CC)[C@@H](C)OC(=O)[C@H](C(C)C)NC1=O | 10600 nM | 4920 nM | 73200 nM | 72400 nM | 2130 nM | 1690 nM | 1770 nM | 1920 nM |  |  | 4420 nM | 8900 nM | 3790 nM |  | 5540 nM | 6030 nM | 7370 nM | 4080 nM | 1910 nM | 2360 nM | GI50 (LNCaP): 19300 nM; TGI (LNCaP): 20300 nM; TGI [1]: 106000 nM; TGI [2]: 4480 nM; GI50 [2]: 3760 nM
